According to the array DNA melting data of Ke et al. (doi:10.1101/2024.01.08.574731):

Tests used:
[1] = folding enthalpy; higher = less favourable; fluorescence melt of hairpins on a sequencing array, two-state fit; details: sodium 0.088 M
Summary of the method: (§1)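 With Cy3 and quencher oligos annealed, library hairpins on a sequenced MiSeq flow cell were imaged for Cy3 fluorescence in 50 mM Na-HEPES pH 8.0, 25 mM NaCl, in 2.5 °C steps up to 60 °C. Melting temperature and folding enthalpy were derived from bootstrapped two-state fits of signals normalised to pre-quench Cy3 and to control constructs. Four replicates were combined by inverse variance, with fitted temperatures raised by 9.35 °C to match UV melts.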

[2] = melting temperature; fluorescence melt of hairpins on a sequencing array, two-state fit, raised by 9.35 °C to match UV melts; details: sodium 0.088 M
Summary of the method: as §1

Row | Sequence | folding enthalpy [1] [kcal/mol] | Tm [2] [°C]
1 | GATGGAGGAAACTCTATC (((.(((....))).))) | -24.4 | 37.8
2 | GATGGAGGAAACTCTGTC ((..(((....)))..)) | -21 | 29.1
3 | GATGGCACGAAAGTGATC (((..(((....)))))) | -12.9 | 27.2
4 | GATGGCCGAAAGGCAATC (((.(((....))).))) | -20.9 | 57.3
5 | GATGGCCGAAAGGCATC (((.(((....)))))) | -14.6 | 49.9
6 | GATGGCGAAAGCCTATC ((((((....))).))) | -12.7 | 44.3
7 | GATGGCGCGAAAGCGATC (((..(((....)))))) | -11 | 31.6
8 | GATGGCGGAAACGTCGTC ((.(.((....)).).)) | -29.6 | 45.4
9 | GATGGGGGAAACTCCATC (((((.(....).))))) | -32.9 | 49.2
10 | GATGGTGAAAACCATC ((((((....)))))) | -36.5 | 57.8
11 | GATGGTGGAAACACCACC (.(((((....))))).) | -13.6 | 44.6
12 | GATGGTGGAAACGCCATC (((((.(....).))))) | -44.2 | 53.4
13 | GATGTACGAAAGTAATC (((.(((....)))))) | -21.1 | 35.8
14 | GATGTAGGAAACTACACC (.(((((....))))).) | -17.8 | 31.8
15 | GATGTAGGAAACTATATC (((.(((....))).))) | -28.5 | 33.1
16 | GATGTCCCGAAAGGGATC (((..(((....)))))) | -9.1 | 33.6
17 | GATGTCCGAAAGGAATC (((.(((....)))))) | -13.5 | 31.5
18 | GATGTCGGAAACGACGTC ((.((((....)))).)) | -31.3 | 54.1
19 | GATGTCGGAAACGATATC (((.(((....))).))) | -48.3 | 46.6
20 | GATGTCGGAAACGATGTC ((..(((....)))..)) | -32.6 | 39.9
21 | GATGTGCGAAAGCAAATC (((.(((....))).))) | -23.3 | 46.6
22 | GATGTGCGAAAGCATATC (((.(((....))).))) | -32.6 | 54.2
23 | GATGTGGGAAACCATATC (((.(((....))).))) | -41.5 | 43.2

Row | Sequence | folding enthalpy [1] [kcal/mol] | Tm [2] [°C]
24 | GATTAAGGAAACTTAATC (((((((....))))))) | -31.3 | 45.5
25 | GATTACGAAAGTAATATC ((((((....)))..))) | -22.1 | 38.6
26 | GATTACGAAAGTACATC ((((((....))).))) | -17.7 | 31.1
27 | GATTAGGGAAACCTAATC (((((((....))))))) | -45.1 | 50.3
28 | GATTATGGAAACATGATC (((.(((....))).))) | -32.8 | 35.5
29 | GATTCACGAAAGTGATC (((.(((....)))))) | -13.4 | 42.3
30 | GATTCAGAAATGAATC ((((((....)))))) | -25.8 | 46.7
31 | GATTCAGGAAACTGAACC (.(((((....))))).) | -17.4 | 31.4
32 | GATTCCCGAAAGGGCATC (((.(((....))).))) | -20.8 | 41.5
33 | GATTCCGAAAGGAAATC ((((((....))).))) | -21.4 | 41.5
34 | GATTCCGAAAGGAAGATC ((((((....)))..))) | -22.3 | 45.4
35 | GATTCCGAAAGGAATC ((((((....)))))) | -35.7 | 64.9
36 | GATTCCGAAAGGACAATC ((((((....)))..))) | -13.8 | 25.6
37 | GATTCCGAAAGGAGGATC ((((((....)))..))) | -11.2 | 30.4
38 | GATTCCGAAAGGATGATC ((((((....)))..))) | -21.8 | 31.8
39 | GATTCGGGAAACCGAATC (((((((....))))))) | -47.5 | 60.4
40 | GATTCGGGAAACCGGATC (((.(((....))).))) | -39.6 | 49.3
41 | GATTCGGGAAACTGAATC (((((.(....).))))) | -40.8 | 45
42 | GATTGACGAAAGTCTATC (((.(((....))).))) | -26.2 | 46.1
43 | GATTGAGGAAACTCAGTC ((.((((....)))).)) | -26.8 | 36.6
44 | GATTGCGAAAGCAATATC ((((((....)))..))) | -13.1 | 50.1
45 | GATTGCGAAAGCACATC ((((((....))).))) | -19.3 | 40.1
46 | GATTGCGAAAGCAGAATC ((((((....)))..))) | -13.8 | 35.4

Row | Sequence | folding enthalpy [1] [kcal/mol] | Tm [2] [°C]
47 | GATTGCGGAAACGCAACC (.(((((....))))).) | -12.2 | 45.5
48 | GATTGGCGAAAGCCATC (((.(((....)))))) | -9.48 | 41.3
49 | GATTGGGGAAACCCAACC (.(((((....))))).) | -14.5 | 36.7
50 | GATTGGGGAAACCCAATC (((((((....))))))) | -41 | 61
51 | GATTGTGGAAACATAATC ((((.((....)).)))) | -27.3 | 36.1
52 | GATTGTGGAAACATGATC (((..((....))..))) | -18 | 31.2
53 | GATTTAGCGAAAGCTATC (((..(((....)))))) | -10.5 | 29.1
54 | GATTTAGGAAACTGAATC ((((.((....)).)))) | -26.4 | 33.1
55 | GATTTCGGAAACGGAATC ((((.((....)).)))) | -38.9 | 45
56 | GATTTTACGAAAGTAATC (((..(((....)))))) | -13.6 | 26.3
57 | GCAAAACGAAAGTTATGC (((.(((....))).))) | -28.9 | 45.8
58 | GCAAAACGAAAGTTGTGC (((.(((....))).))) | -34.2 | 49.1
59 | GCAAACCCGAAAGGGTGC (((..(((....)))))) | -17.5 | 51.7
60 | GCAAACCGAAAGGTGTGC (((.(((....))).))) | -37.6 | 57.3
61 | GCAAACGAAAGTTCATGC ((((((....)))..))) | -11.2 | 26
62 | GCAAACGAAAGTTCTGC ((((((....))).))) | -20.5 | 37.2
63 | GCAAACGAAAGTTGCTGC ((((((....)))..))) | -22.2 | 54.1
64 | GCAAACGAAAGTTGGTGC ((((((....)))..))) | -22.5 | 36.7
65 | GCAAACGAAAGTTGTTGC ((((((....)))..))) | -22.5 | 32.9
66 | GCAAACGAAAGTTTCTGC ((((((....)))..))) | -14.9 | 33.8
67 | GCAAACGAAAGTTTGTGC ((((((....)))..))) | -25.2 | 52.8
68 | GCAAACGAAAGTTTTTGC ((((((....)))..))) | -16.1 | 35.2
69 | GCAAACGGAAACATTTGC (((((.(....).))))) | -28.2 | 36.7

Row | Sequence | folding enthalpy [1] [kcal/mol] | Tm [2] [°C]
70 | GCAAACGGAAACGCTTGC ((((.((....)).)))) | -35.1 | 47.6
71 | GCAAAGCGAAAGCCATGC (((..((....))..))) | -12.3 | 32.2
72 | GCAAAGCGAAAGCCTAGC ((.(.((....)).).)) | -7.83 | 30.2
73 | GCAAAGCGAAAGCCTCGC ((.(.((....)).).)) | -7.59 | 27.9
74 | GCAAAGCGAAAGCGCTGC (((..((....))..))) | -16.9 | 57.4
75 | GCAAAGCGAAAGCTACGC ((..(((....)))..)) | -11 | 40.8
76 | GCAAAGCGAAAGCTAGGC ((..(((....)))..)) | -15.1 | 48.3
77 | GCAAAGCGAAAGCTTCGC ((.((((....)))).)) | -23.8 | 55.8
78 | GCAAAGCGAAAGCTTGC (((.(((....)))))) | -23.8 | 64.5
79 | GCAAAGTCGAAAGACTGC (((..(((....)))))) | -19.5 | 47.8
80 | GCAAATGGAAACATTTAC (.(((((....))))).) | -13.5 | 28.1
81 | GCAACAGGAAACTATTGC ((((.((....)).)))) | -19.2 | 31.8
82 | GCAACAGGAAACTGTCGC ((.((((....)))).)) | -32.1 | 44.2
83 | GCAACCGAAAGGTCTGC ((((((....))).))) | -22.7 | 47.6
84 | GCAACCGCGAAAGCGTGC (((..(((....)))))) | -14.3 | 44.7
85 | GCAACCGGAAACAGTTGC (((((.(....).))))) | -31.7 | 45.7
86 | GCAACGCGAAAGCGCAGC ((..(((....)))..)) | -11.7 | 48.1
87 | GCAACGCGAAAGCTGTGC (((..((....))..))) | -15.2 | 48.9
88 | GCAACGCGAAAGCTTAGC ((.(.((....)).).)) | -7.66 | 28.5
89 | GCAACGCGAAAGCTTGGC ((.(.((....)).).)) | -11.5 | 38.5
90 | GCAACGTCGAAAGACTGC (((..(((....)))))) | -20.1 | 39.1
91 | GCAACTCGAAAGAGCTGC (((.(((....))).))) | -46.6 | 52.3
